Source: ChEMBL document CHEMBL4261620, “Design, synthesis, and biological evaluation of 4-chloro-2H-thiochromenes featuring nitrogen-containing side chains as potent antifungal agents” (Bioorg Med Chem Lett, 2018)
Converted amounts (≈) assume the structure as drawn.

Columns and labels:
Candida albicans [1] = experiment: Antifungal activity against Candida albicans cpcc 400616 after 2 to 7 days by broth microdilution method; format: functional
In short: (§1)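 Broth microdilution in 96-well plates per NCCLS. Compounds and fluconazole reference dissolved in DMSO, serially diluted in growth medium, then inoculum suspension added, final concentrations 128 to 0.25 µg/mL (twofold series). Incubated at 32°C. MIC read visually after 2-7 d.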

Candida albicans [2] = experiment: Antifungal activity against fluconazole-sensitive Candida albicans ATCC SC5314 after 2 to 7 days by broth microdilution method; format: functional; in short: as §1
Candida albicans [3] = experiment: Antifungal activity against fluconazole-resistant Candida albicans 103 after 2 to 7 days by broth microdilution method; format: functional
In short: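 Broth microdilution per NCCLS. Compounds dissolved in DMSO, serially diluted in growth medium, then inoculum suspension added to give final concentrations of 128 to 0.25 µg/mL (twofold steps). Plates incubated at 32°C. MIC read by visual observation after 2-7 d. Fluconazole served as reference drug.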

Cryptococcus neoformans = experiment: Antifungal activity against Cryptococcus neoformans cgmcc 2.3161 after 2 to 7 days by broth microdilution method; format: functional; in short: as §1
Candida tropicalis = experiment: Antifungal activity against Candida tropicalis cgmcc 2.3739 after 2 to 7 days by broth microdilution method; format: functional; in short: as §1
Aspergillus fumigatus = experiment: Antifungal activity against Aspergillus fumigatus cgmcc 3.7795 after 2 to 7 days by broth microdilution method; format: functional; in short: as §1
A549 = experiment: Cytotoxicity against human A549 cells by MTT assay; format: cell-based
HepG2 = experiment: Cytotoxicity against human HepG2 cells by MTT assay; format: cell-based
HT-29 = experiment: Cytotoxicity against human HT-29 cells by MTT assay; format: cell-based
H9c2 = experiment: Cytotoxicity against rat H9c2 cells by MTT assay; format: cell-based

Structure (SMILES)	MIC (Candida albicans [1])	MIC (Candida albicans [2])	MIC (Candida albicans [3])	MIC (Cryptococcus neoformans)	MIC (Candida tropicalis)	MIC (Aspergillus fumigatus)	IC50 (A549)	IC50 (HepG2)	IC50 (HT-29)	IC50 (H9c2)
O=C1CCSc2ccc(Cl)cc21	16 µg/mL (≈ 80.5 µM)	4 µg/mL (≈ 20.1 µM)	16 µg/mL (≈ 80.5 µM)	32 µg/mL (≈ 161 µM)	8 µg/mL (≈ 40.3 µM)	> 128 µg/mL				
Fc1ccc2c(c1)C(Cl)=C(Cn1cncn1)CS2	16 µg/mL (≈ 56.8 µM)	4 µg/mL (≈ 14.2 µM)	32 µg/mL (≈ 114 µM)	64 µg/mL (≈ 227 µM)	8 µg/mL (≈ 28.4 µM)	> 128 µg/mL				
CC(C)N(CC1=C(Cl)c2cc(Br)ccc2SC1)C(C)C	0.5 µg/mL (≈ 1.33 µM)	0.5 µg/mL (≈ 1.33 µM)	0.5 µg/mL (≈ 1.33 µM)	0.25 µg/mL (≈ 0.667 µM)	> 128 µg/mL	> 128 µg/mL	36 µg/mL (≈ 96.2 µM)	> 100 µg/mL	> 100 µg/mL	> 100 µg/mL
ClC1=C(CN2CCCC2)CSc2ccc(Br)cc21	16 µg/mL (≈ 46.4 µM)	8 µg/mL (≈ 23.2 µM)	64 µg/mL (≈ 186 µM)	8 µg/mL (≈ 23.2 µM)	128 µg/mL (≈ 371 µM)	> 128 µg/mL				
COc1cccc2c1C(=O)c1c(O)c3c(c(O)c1C2=O)C[C@@](O)(C(=O)CO)C[C@@H]3O[C@H]1C[C@H](N)[C@H](O)[C@H](C)O1							1.77 µg/mL (≈ 3.26 µM)	2.9 µg/mL (≈ 5.34 µM)	1.44 µg/mL (≈ 2.65 µM)	0.29 µg/mL (≈ 0.534 µM)
CCN(CC)CC1=C(Cl)c2cc(Cl)ccc2SC1	4 µg/mL (≈ 13.2 µM)	0.5 µg/mL (≈ 1.65 µM)	8 µg/mL (≈ 26.5 µM)	1 µg/mL (≈ 3.31 µM)	2 µg/mL (≈ 6.62 µM)	> 128 µg/mL	> 100 µg/mL	> 100 µg/mL	> 100 µg/mL	> 100 µg/mL
ClC1=C(Cn2ccnc2)CSc2ccc(Cl)cc21	32 µg/mL (≈ 108 µM)	16 µg/mL (≈ 53.8 µM)	64 µg/mL (≈ 215 µM)	8 µg/mL (≈ 26.9 µM)	64 µg/mL (≈ 215 µM)	64 µg/mL (≈ 215 µM)				
CCN(CC)CC1=C(Cl)c2cc(Br)ccc2SC1	16 µg/mL (≈ 46.1 µM)	8 µg/mL (≈ 23.1 µM)	64 µg/mL (≈ 185 µM)	4 µg/mL (≈ 11.5 µM)	64 µg/mL (≈ 185 µM)	> 128 µg/mL				
CN1CCN(CC2=C(Cl)c3cc(F)ccc3SC2)CC1	16 µg/mL (≈ 51.1 µM)	16 µg/mL (≈ 51.1 µM)	16 µg/mL (≈ 51.1 µM)	1 µg/mL (≈ 3.2 µM)	32 µg/mL (≈ 102 µM)	> 128 µg/mL				
O=CC1=C(Cl)c2cc(Br)ccc2SC1	32 µg/mL (≈ 111 µM)	16 µg/mL (≈ 55.3 µM)	64 µg/mL (≈ 221 µM)	32 µg/mL (≈ 111 µM)	64 µg/mL (≈ 221 µM)	> 128 µg/mL	> 100 µg/mL	26.6 µg/mL (≈ 91.9 µM)	28.8 µg/mL (≈ 99.4 µM)	> 100 µg/mL
O=C1CCSc2ccc(F)cc21	32 µg/mL (≈ 176 µM)	8 µg/mL (≈ 43.9 µM)	64 µg/mL (≈ 351 µM)	64 µg/mL (≈ 351 µM)	16 µg/mL (≈ 87.8 µM)	64 µg/mL (≈ 351 µM)				
CN1CCN(CC2=C(Cl)c3cc(Br)ccc3SC2)CC1	16 µg/mL (≈ 42.8 µM)	8 µg/mL (≈ 21.4 µM)	64 µg/mL (≈ 171 µM)	8 µg/mL (≈ 21.4 µM)	16 µg/mL (≈ 42.8 µM)	> 128 µg/mL				
CC(C)NCC1=C(Cl)c2cc(Cl)ccc2SC1	32 µg/mL (≈ 111 µM)	16 µg/mL (≈ 55.5 µM)	32 µg/mL (≈ 111 µM)	0.5 µg/mL (≈ 1.73 µM)	32 µg/mL (≈ 111 µM)	64 µg/mL (≈ 222 µM)				
Fc1ccc2c(c1)C(Cl)=C(CN1CCCCC1)CS2	2 µg/mL (≈ 6.72 µM)	8 µg/mL (≈ 26.9 µM)	16 µg/mL (≈ 53.7 µM)	2 µg/mL (≈ 6.72 µM)	16 µg/mL (≈ 53.7 µM)	> 128 µg/mL				
O=CC1=C(Cl)c2cc(Cl)ccc2SC1	64 µg/mL (≈ 261 µM)	32 µg/mL (≈ 131 µM)	64 µg/mL (≈ 261 µM)	32 µg/mL (≈ 131 µM)	32 µg/mL (≈ 131 µM)	> 128 µg/mL	> 100 µg/mL	21.5 µg/mL (≈ 87.8 µM)	18.4 µg/mL (≈ 75.2 µM)	> 100 µg/mL
CC(C)N(CC1=C(Cl)c2cc(F)ccc2SC1)C(C)C	4 µg/mL (≈ 12.7 µM)	4 µg/mL (≈ 12.7 µM)	64 µg/mL (≈ 204 µM)	4 µg/mL (≈ 12.7 µM)	2 µg/mL (≈ 6.37 µM)	> 128 µg/mL				
ClC1=C(Cn2cncn2)CSc2ccc(Br)cc21	> 128 µg/mL	64 µg/mL (≈ 187 µM)	> 128 µg/mL	8 µg/mL (≈ 23.3 µM)	> 128 µg/mL	> 128 µg/mL				
Cc1ccc2c(c1)C(Cl)=C(CN1CCN(C)CC1)CS2	32 µg/mL (≈ 104 µM)	8 µg/mL (≈ 25.9 µM)	64 µg/mL (≈ 207 µM)	32 µg/mL (≈ 104 µM)	8 µg/mL (≈ 25.9 µM)	> 128 µg/mL				
